Compound activity (PubChem BioAssay)
FN deposition inh – fibronectin deposition inhibition. AH1F fibroblasts, Alexa488-fibronectin deposition fluorescence, overnight. inhibition, % at 12.6 µM. hit rate 0.086% among 350,000;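 active means mean inhibition across replicates of 30% or more, regardless of how many single replicates reach that level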;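 further: positive control wells lacked labelled fibronectin entirely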
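Material: AH1F fibroblasts assembling fluorescent fibronectin matrix; amount: 10000 AH1F cells/well; medium: DMEM, 2% serum; reagent: Alexa488-fibronectin, 24 nM final in well; dosing: single compound dose, delivered by pin transfer; incubation: 1 h adhesion, overnight exposure; detection: fluorescence after three HBSS washes, excitation 485 nm, emission 525 nm; measure: fibronectin deposition inhibition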
rRNA inh HTS – selective bacterial rRNA inhibition in E. coli | E. coli WT GFP vs humanized-ribosome RFP mutants, fluorescence, 24 h; stronger effect = lower value; DMSO median 0, no signal -100 | GFP signal change (wild-type ribosome), % (concentration not given with the values) | hit rate 1.6% among 350,000 | AID 720706;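 active means significant combined selectivity score with lowered wild-type GFP, culture density cut under 30%, mutant RFP and density less affected; inactive means any of these conditions unmet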
PglD DTNB – inhibitors of Campylobacter jejuni PglD acetyltransferase; purified PglD enzyme, DTNB colorimetric CoA detection; inhibition, % at 12.5 µM; hit rate 0.098% among 360,000; AID 602405; in the data active means inhibition above about 16%, passing the limit was not always enough
DENV2 CPE – DENV2-induced cell death inhibition | DENV2-infected cells, cytopathic effect rescue, plate reader | CPE inhibition, % at 9.99 µM | hit rate 1.7% among 350,000 | AID 651640; in the data active means CPE inhibition above about 20%, passing the limit was not always enough; tested in BHK-21 cells;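 further: 0% = median of neutral control wells and 100% = median of positive control wells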
PGC1a acetyl inh – PGC1a acetylation modulation, inhibitor mode; inhibition, % at 15.6 µM; hit rate 0.17% among 350,000; U2OS PGC1a acetylation, AlphaScreen anti-acetyl-lysine; with virally co-expressed GCN5 acetyltransferase; AID 651687;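 active means every replicate shows inhibition of at least 40%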;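 further: 0% = neutral control wells and 100% = positive control wells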
HIV Env fusion – inhibitors of HIV Env-mediated cell fusion | HeLa-JRFL Env/CEM21 cell fusion, luciferase | inhibition, % at 12.3 µM | hit rate 1.1% among 360,000;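 active means mean replicate inhibition score of at least 50 and every replicate individually at or above 50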;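 further: 0% = plate neutral controls and 100% = maraviroc near 300 nM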
Active calls of the source: *; ? = inconclusive; · = not tested or not shown; ! = not confirmed by another sample; [ ] = dose if it differs, or a comment. Only some compounds are listed: those with a hit (about 3.5% of all), similar ones and a draw of the others.

SMILES	FN deposition inh	rRNA inh HTS	PglD DTNB	DENV2 CPE	PGC1a acetyl inh	HIV Env fusion
Cc1cccc(NC(=O)c2ccc(S(=O)(=O)N3CC(C)OC(C)C3)cc2)n1 (stereo not drawn)	-2.9	4.7	-0.3	-2.3	·	56.2*
Cn1cc(C(CO)Cc2ccccc2)c2ccccc21 (stereo not drawn)	2.2	-8.1	-2.6	25.4*	-8.8	10.8
C[C@H]1CN([C@@H](C)CO)C(=O)c2cc(NC(=O)CCCN(C)C)ccc2O[C@@H]1CN(C)C(=O)Nc1ccc2c(c1)OCO2	-5.3	-2.5	5.9	0.1	0.9	-2.8[16.7 µM]
O=C(Cc1ccccc1)N1CC(=O)N2[C@H](C1)[C@H](c1ccc(C3=CCCC3)cc1)[C@@H]2CO	·	0.5	·	7.5	4.8	·
CCOc1ccc(-c2c(=O)n(O)c3ccccc3[n+]2[O-])cc1	1.0	-20.1*	-7.8	0.6	-2.6	-27.9
CC(C)c1cn(CC[C@H]2CC[C@H](NC(=O)C3CCCCC3)[C@H](CO)O2)nn1	-2.2	3.7	-1.6	-5.2	-7.0	-11.0[16.7 µM]
O=C(NN1C(=O)C2C3C=CC(C4CC34)C2C1=O)c1cccc(Br)c1 (stereo not drawn)	6.0	-25.2*	·	0.8	·	17.6
O=C(NCCc1ccccc1)c1ccc2c(c1)S(=O)(=O)c1ccccc1C2=O	4.3	-23.0*	-7.2	0.8	-12.3	-18.9
CC(=O)N1CC2(C1)[C@H](c1ccc(-c3cccc(F)c3)cc1)[C@@H](CO)N2CC1CCCC1	·	-35.6	·	-8.8	-16.8	·
CC(=O)N1CCCCN2[C@@H](CO)[C@H](c3ccc(C#Cc4ccccc4F)cc3)[C@@H]2C1	·	-0.1	-2.1	22.9*	-4.6	·
COc1ccc(Cl)cc1Nc1nc(-c2sc(NC(=O)c3ccco3)nc2C)cs1	-5.7	-3.7	-2.6	-5.0	4.2	-7.8
COCC(=O)Nc1ccc2c(c1)[C@@H]1C[C@H](CC(=O)NCc3ccc(-c4ccccc4)cc3)O[C@@H](CO)[C@@H]1O2	·	-6.7	0.6	3.9	-2.2	48.6[16.7 µM]
C[C@@H]1CN([C@H](C)CO)C(=O)CCCn2cc(nn2)CO[C@H]1CN(C)C(=O)Nc1ccccc1C(F)(F)F	4.7	-2.3	-0.8	48.0*!	14.4	6.5
O=[N+]([O-])c1ccccc1C=NNC(=S)NN=Cc1ccccc1[N+](=O)[O-]	·	-20.4*	-0.5	-4.6	13.9	-72.5
COc1ccc(CN(C)C[C@@H]2OCCCC[C@H](C)Oc3ccc(NS(=O)(=O)c4ccc(OC)cc4)cc3C(=O)N([C@H](C)CO)C[C@@H]2C)cc1	5.0	1.2	1.3	?	-5.4	-32.5[16.7 µM]
C[C@@H]1CN([C@@H](C)CO)C(=O)c2cccc(NC(=O)Nc3ccc(C(F)(F)F)cc3)c2O[C@@H]1CN(C)C(=O)Nc1cccc2ccccc12	35.6*	-1.0	-0.4	?	2.7	17.6[16.7 µM]
C[C@H]1CN([C@@H](C)CO)C(=O)c2cccc(NC(=O)c3ccncc3)c2O[C@H]1CN(C)CC1CCCCC1	3.1	1.0	2.9	?	·	1.9[16.7 µM]
O=C(N[C@H]1CC[C@H](CCNS(=O)(=O)c2ccc(F)cc2)O[C@H]1CO)c1ccccn1	·	2.1	2.3	1.7	5.2	-20.6[16.7 µM]
CCN(CC(=O)Nc1ccc(NC(C)=O)cc1)C(=O)/C=C/c1cn(-c2ccccc2)nc1-c1cccs1	12.1	-18.1*	1.2	-1.1	·	-11.7
CN(C)c1ccc(N=Nc2ccc(C(=O)O)cc2)cc1	3.8	8.5	·	1.2	·	32.0
CO[C@@H]1CN(C)C(=O)c2cc(NC(=O)Nc3c(C)noc3C)ccc2OC[C@H](C)N(CC2CC2)C[C@H]1C	3.8	0.3	-2.3	0.8	-2.7	·
O=C(NNC(=O)c1ccc(Cl)cc1Cl)c1cnccn1	0.6	-34.9*	·	-3.1	·	-3.3
Clc1ccc(-c2noc(CSc3nnc(-c4ccncc4)n3-c3ccccc3)n2)cc1	·	·	1.4	·	2.4	93.6*
C[C@H]1CCCCO[C@H](CN(C)C(=O)Nc2ccccc2)[C@@H](C)CN([C@@H](C)CO)C(=O)c2cc(NC(=O)c3ccccc3)ccc2O1	-12.1	-2.0	5.5	-10.5	2.8	26.3[16.7 µM]
Cc1cccc(COC[C@H](Cc2ccccc2)N2CCN(C(=O)c3cccc(C)c3)CCC2=O)c1	0.9	-39.2	·	?	·	20.6
C[C@H](CO)N1C[C@H](C)[C@@H](CN(C)C(=O)Nc2ccc(C(F)(F)F)cc2)Oc2c(NC(=O)C3CCCCC3)cccc2C1=O	13.6	-5.3	1.1	22.1*!	-0.7	27.4
